In ChEMBL document CHEMBL1138436, “Biological activity and chemistry of taxoids from the Japanese yew, Taxus cuspidata” (J Nat Prod, 2004):
In brackets after ≈: the same amount, converted by molar mass.

How the values were obtained:
[1] = Reversal of multidrug resistance in human 2780AD cells assessed as increase in vincristine accumulation at 10 ug/ml relative to verapamil; assay type: functional, A2780 ADR
[2] = test system: KB; test: Cytotoxicity against human KB cells; assay type: functional, cell-based
[3] = Reversal of multidrug resistance in human 2780AD cells assessed as increase in vincristine accumulation at 1 ug/ml relative to verapamil; assay type: functional, A2780 ADR
[4] = test system: P388; test: Antitumor activity against vincristine-resistant mouse P388 cells implanted in CDF1 mouse at 0.1 mg/kg assessed as median survival time relative to control; assay type: functional
Procedure, shortened: (§1)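 CDF1 mice were implanted i.p. with P388/VCR (vincristine-resistant) leukemia cells on day 0. Vincristine was given i.p. daily for 5 days, alone or together with a taxoid at 200 mg/kg. There were 5 mice per group. T/C (%) is the median survival time of treated mice divided by that of untreated control mice.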

[5] = test system: P388; test: Antitumor activity against vincristine-resistant mouse P388 cells implanted in CDF1 mouse at 0.2 mg/kg assessed as median survival time relative to control; assay type: functional; procedure, shortened: as §1

| SMILES | IC50 [2] [µg/mL] | other results |
| --- | --- | --- |
| C=C1[C@@H](OC(=O)/C=C/c2ccccc2)CC[C@@]2(C)[C@@H](O)[C@H](OC(C)=O)C3=C(C)C(=O)C[C@@H]([C@@H](OC(C)=O)[C@H]12)C3(C)C | 0.08 (≈ 0.142 µM) | Activity [1]: 185% |
| C=C1[C@@H](OC(=O)/C=C/c2ccccc2)CC[C@@]2(C)[C@@H](OC(C)=O)[C@H](OC(C)=O)C3=C(C)C(=O)C[C@@H]([C@@H](O)[C@H]12)C3(C)C | – | Activity [1]: 191% |
| C=C1[C@@H](OC(=O)/C=C/c2ccccc2)CC[C@@]2(C)[C@@H](OC(C)=O)[C@H](OC(C)=O)[C@@]34O[C@]3(C)C(=O)C[C@@H]([C@@H](OC(C)=O)[C@H]12)C4(C)C | – | Activity [3]: 142% |
| C=C1[C@@H](OC(=O)/C=C/c2ccccc2)CC[C@@]2(C)[C@@H](OC(C)=O)[C@H](OC(C)=O)[C@@]34[C@H](C)C(=O)C[C@@](O)([C@@H](OC(C)=O)[C@@]132)C4(C)C | – | Activity [3]: 204% |
| CCCC(=O)N[C@@H](c1ccccc1)[C@@H](O)C(=O)O[C@H]1C[C@@]2(O)[C@@H](OC(=O)c3ccccc3)[C@@H]3[C@]4(OC(C)=O)CO[C@@H]4C[C@H](O)[C@@]3(C)C(=O)[C@H](OC(C)=O)C(=C1C)C2(C)C [TAXCULTIN] | 0.0015 (≈ 0.00183 µM) | – |
| CCCCCC(=O)N[C@@H](c1ccccc1)[C@@H](O)C(=O)O[C@H]1C[C@@]2(O)[C@@H](OC(=O)c3ccccc3)[C@@H]3[C@]4(OC(C)=O)CO[C@@H]4C[C@H](O)[C@@]3(C)C(=O)[C@H](OC(C)=O)C(=C1C)C2(C)C [TAXOL C] | 0.0015 (≈ 0.00177 µM) | – |
| C/C=C(\C)C(=O)O[C@@H]1C2=C(C)[C@@H](O)C[C@@](C(C)(C)O)([C@@H](OC(C)=O)[C@@H]3[C@]4(OC(C)=O)CO[C@@H]4C[C@H](OC(C)=O)[C@@]3(C)[C@H]1OC(C)=O)C2(C)C [TAXUSPINE Q] | 0.08 (≈ 0.115 µM) | – |
| C=C1[C@@H](OC(=O)/C=C/c2ccccc2)C[C@H](OC(C)=O)[C@@]2(CO)[C@@H](OC(C)=O)[C@H](OC(C)=O)[C@]3(O)[C@@]4(C)CO[C@]3(C)C(=O)C[C@H]4[C@@H](OC(C)=O)[C@H]12 [TAXUSPINE S] | 0.08 (≈ 0.112 µM) | – |
| C=C1[C@@H](OC(=O)/C=C/c2ccccc2)C[C@H](OC(C)=O)[C@@]2(COC(C)=O)[C@@H](OC(C)=O)[C@H](O)[C@]3(O)[C@@]4(C)CO[C@]3(C)C(=O)C[C@H]4[C@@H](OC(C)=O)[C@H]12 [TAXUSPINE T] | 0.08 (≈ 0.112 µM) | – |
| CC(=O)O[C@H]1C[C@H]2[C@@H](OC(C)=O)/C=C3\C[C@](C)(C(=O)[C@H](O)C(=C1C)C2(C)C)[C@@H](OC(C)=O)C[C@@H]3O [TAXUSPINE W] | 0.08 (≈ 0.162 µM) | – |
| CC[C@]1(O)C[C@H]2CN(CCc3c([nH]c4ccccc34)[C@@](C(=O)OC)(c3cc4c(cc3OC)N(C=O)[C@H]3[C@@](O)(C(=O)OC)[C@H](OC(C)=O)[C@]5(CC)C=CCN6CC[C@]43[C@@H]65)C2)C1 [VINCRISTINE] | – | T/C [4]: 92%; T/C [5]: 110% |
